Results on one compound are retold here after ChEMBL document CHEMBL4622968, “Discovery of [1,2,4]triazolo[4,3-a]pyridines as potent Smoothened inhibitors targeting the Hedgehog pathway with improved antitumor activity in vivo” (Bioorg Med Chem, 2020).

Series [1] in a line: Acute toxicity in Kunming mouse assessed as mortality at 3453 mg/kg, ig observed for 14 days relative to control. It counts as organism-based. Conditions: in vivo, po, read-out: Activity. In a few lines: (§1)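 Kunming mice, groups of 5 female and 5 male per dose, dosed once by gavage at graded doses; mortality recorded over 14 days as dead/treated and percent. LD50 derived by improved Karber's method: LD50 = lg^-1[xm − i(ΣP − 0.5)], xm log of maximal dose, i log ratio of neighbouring doses; 95% confidence intervals given.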

The species entered for a further series is Mus musculus. The series can be described thus: Inhibition of SAG-induced hedgehog pathway in mouse NIH/3T3 cells assessed as inhibition of Smo localization to primary cilia pretreated with SAG for 6 hrs followed by incubating for 24 hrs by confocal laser-scanning microscopy. It counts as cell-based. In a few lines:
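NIH3T3 cells in DMEM + 10% FBS were seeded at 2×10^4 per well on chamber slides for 24 h. They were stimulated with SAG (200 nM) for 6 h, then exposed to compound for 24 h. Cells were fixed in 4% paraformaldehyde and permeabilized with 0.1% Triton. Acetylated α-tubulin and Smo were immunostained and imaged by confocal microscopy.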

For series [2], the target named is T1, Protein smoothened (Homo sapiens, UniProt Q99835). The series can be described thus: Binding affinity to recombinant human Smo receptor assessed as association rate constant by SPR analysis. The procedure, abridged: (§2)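 Surface plasmon resonance with recombinant Smo protein, run in PBS at a flow rate of 2 μL/s and 4 °C. Analytes were injected at 2.5, 5 and 10 μM. The chip was regenerated with 0.5% SDS:glycine-HCl pH 2.0 (1:1). ka, kd, Rmax, KA and KD came from a global fit of the sensorgrams.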
Background: In SPR one partner is held on a chip, and binding of the other changes the refractive index at the surface.

Series [3] relates to MDA-MB-231. As to the kind of experiment: Antiproliferation activity against human MDA-MB-231 cells assessed as reduction in cell viability incubated for 72 hrs measured after 4 hrs by MTT assay. It counts as functional, cell-based. The procedure, abridged: (§3)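 MTT assay. Cells were plated overnight and exposed to a range of concentrations for 72 h. MTT was then added for 4 h and absorbance read at 570 nm. Inhibition% = [(control − compound)/(control − blank)] × 100. IC50 was fitted from the curves. Mean ± S.D. of 3–5 separate experiments. RPMI 1640 + 10% FBS; MCF10A in DMEM/F12 with 5% horse serum, EGF, hydrocortisone, insulin and cholera toxin.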

Series [4] concerns MDA-MB-468. The series can be described thus: Induction of cell cycle arrest in human MDA-MB-468 cells assessed as cell accumulation at G0/G1 phase at 28 uM incubated for 48 hrs by propidium iodide staining-based flow cytometric analysis (reference value: 38.94 %). It counts as functional. The procedure, abridged:
(§4)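 Cells were seeded at 1.2×10^5 per well and treated for 48 h (MDA-MB-468: 14, 28, 56 μM). Cells were fixed in 75% ethanol at −20 °C overnight, stained with PI and analysed by flow cytometry. Mean ± S.D. of three independent experiments versus DMSO.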
A general note: A flow cytometer gives signals particle by particle.

For a further series, the system named is MCF-10A. As to the kind of experiment: Cytotoxicity against human MCF10A cells assessed as cell viability incubated for 72 hrs measured by MTT assay. Type of series: cell-based. The procedure, abridged: as §3
(In general: Formazan colour is commonly taken as a measure of viable cells.)

The nature of series [5]: Acute toxicity in Kunming mouse assessed as lethality through intragastric administration observed for 14 days. Conditions: in vivo, po. The procedure, abridged:
as §1

In series [6] the test system is MDA-MB-468. As to the kind of experiment: Induction of apoptosis in human MDA-MB-468 cells assessed as increase in apoptosis incubated for 48 hrs by annexin-V-FITC/PI staining based flow cytometric method. It counts as functional, cell-based.
The target of series [7] is T1, Protein smoothened. As to the kind of experiment: Binding affinity to recombinant human Smo receptor assessed as dissociation rate constant by SPR analysis. In a few lines:
as §2

The subject of series [8] is MDA-MB-468. The series can be described thus: Induction of apoptosis in human MDA-MB-468 cells assessed as late apoptotic cells at 28 uM incubated for 48 hrs by annexin-V-FITC staining based flow cytometric method (reference value: 0.99 %). Type of series: functional.
The subject of series [9] is MDA-MB-468. The series can be described thus: Induction of cell cycle arrest in human MDA-MB-468 cells assessed as cell accumulation at S phase at 28 uM incubated for 48 hrs by propidium iodide staining-based flow cytometric analysis (reference value: 34.20 %). It counts as functional. The procedure, abridged:
as §4

In series [10] the test system is MDA-MB-231. The series can be described thus: Induction of apoptosis in human MDA-MB-231 cells assessed as increase in apoptosis incubated for 48 hrs by annexin-V-FITC/PI staining based flow cytometric method. It counts as functional, cell-based.
Series [11] relates to MDA-MB-468. The series can be described thus: Induction of apoptosis in human MDA-MB-468 cells assessed as early apoptotic cells at 14 uM incubated for 48 hrs by annexin-V-FITC staining based flow cytometric method (reference value: 2.00 %). It counts as functional.
Series [12] deals with MDA-MB-468. As to the kind of experiment: Induction of cell cycle arrest in human MDA-MB-468 cells assessed as cell accumulation at S phase at 14 uM incubated for 48 hrs by propidium iodide staining-based flow cytometric analysis (reference value: 34.20 %). It counts as functional. The procedure, abridged: as §4
For series [13], the system named is MDA-MB-468. As to the kind of experiment: Induction of cell cycle arrest in human MDA-MB-468 cells assessed as cell accumulation at G2/M phase at 14 uM incubated for 48 hrs by propidium iodide staining-based flow cytometric analysis (reference value: 26.66 %). It counts as functional. In a few lines: as §4
In series [14] the test system is MDA-MB-231. The series can be described thus: Induction of apoptosis in human MDA-MB-231 cells assessed as increase in Bax protein expression level incubated for 1 hr by Western blot analysis. Type of series: functional, cell-based.
Series [15] deals with MDA-MB-468. As to the kind of experiment: Induction of cell cycle arrest in human MDA-MB-468 cells assessed as cell accumulation at S phase at 56 uM incubated for 48 hrs by propidium iodide staining-based flow cytometric analysis (reference value: 34.20 %). It counts as functional. In a few lines:
as §4

Series [16] concerns MDA-MB-468. As to the kind of experiment: Induction of apoptosis in human MDA-MB-468 cells assessed as necrotic cells at 14 uM incubated for 48 hrs by annexin-V-FITC staining based flow cytometric method (reference value: 1.52 %). Type of series: functional.
Series [17] relates to MDA-MB-468. As to the kind of experiment: Induction of apoptosis in human MDA-MB-468 cells assessed as decrease in Bcl2 protein expression level incubated for 1 hr by Western blot analysis. It counts as functional, cell-based.
Series [18] can be described thus: Toxicity in BALB/c mouse xenografted with human MDA-MB-468 cells assessed as body weight at 80 to 100 mg/kg, ig measured every day for 21 day. Conditions: in vivo, po, 504 h. Type of series: organism-based. In a few lines:
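Female BALB/c nude mice, 6–8 weeks, given 1.0×10^7 MDA-MB-468 cells s.c. in right posterior flank; at 100 mm3 tumours, randomized into groups of five. Daily gavage at 80 or 100 mg/kg in saline with 0.1% Tween 80, or vehicle alone; body weight recorded daily, tumour volume every 2 days; sacrificed day 21.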

The test system of series [19] is MDA-MB-468. The series can be described thus: Induction of apoptosis in human MDA-MB-468 cells assessed as late apoptotic cells at 14 uM incubated for 48 hrs by annexin-V-FITC staining based flow cytometric method (reference value: 0.99 %). Type of series: functional.
For series [20], the system named is MDA-MB-468. As to the kind of experiment: Induction of cell cycle arrest in human MDA-MB-468 cells assessed as cell accumulation at G2/M phase at 56 uM incubated for 48 hrs by propidium iodide staining-based flow cytometric analysis (reference value: 26.66 %). It counts as functional. The procedure, abridged:
as §4

For series [21], the system named is MDA-MB-468. The series can be described thus: Induction of apoptosis in human MDA-MB-468 cells assessed as early apoptotic cells at 56 uM incubated for 48 hrs by annexin-V-FITC staining based flow cytometric method (reference value: 2.00 %). It counts as functional.
The nature of series [22]: Inhibition of hedgehog pathway in mouse NIH/3T3 cells harboring GRE-Luc assessed as inhibition of SAG-induced Hh signaling pathway by dual luciferase reporter gene assay. It counts as cell-based. The following applies: NIH3T3. In a few lines:
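NIH3T3 cells co-transfected with 8×3' Gli-BS-delta51-Luc II firefly reporter and pRL-TK Renilla plasmid; after 24 h treated with compounds plus SAG (pathway activator). Gli luciferase normalized to Renilla (dual-luciferase read-out); IC50 = concentration halving normalized signal; mean ± S.D. of 3–5 separate experiments.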

Activity calls are given as the source filed them. The rule behind the calls is not given here.

T1 sequence (Q99835 whole entry): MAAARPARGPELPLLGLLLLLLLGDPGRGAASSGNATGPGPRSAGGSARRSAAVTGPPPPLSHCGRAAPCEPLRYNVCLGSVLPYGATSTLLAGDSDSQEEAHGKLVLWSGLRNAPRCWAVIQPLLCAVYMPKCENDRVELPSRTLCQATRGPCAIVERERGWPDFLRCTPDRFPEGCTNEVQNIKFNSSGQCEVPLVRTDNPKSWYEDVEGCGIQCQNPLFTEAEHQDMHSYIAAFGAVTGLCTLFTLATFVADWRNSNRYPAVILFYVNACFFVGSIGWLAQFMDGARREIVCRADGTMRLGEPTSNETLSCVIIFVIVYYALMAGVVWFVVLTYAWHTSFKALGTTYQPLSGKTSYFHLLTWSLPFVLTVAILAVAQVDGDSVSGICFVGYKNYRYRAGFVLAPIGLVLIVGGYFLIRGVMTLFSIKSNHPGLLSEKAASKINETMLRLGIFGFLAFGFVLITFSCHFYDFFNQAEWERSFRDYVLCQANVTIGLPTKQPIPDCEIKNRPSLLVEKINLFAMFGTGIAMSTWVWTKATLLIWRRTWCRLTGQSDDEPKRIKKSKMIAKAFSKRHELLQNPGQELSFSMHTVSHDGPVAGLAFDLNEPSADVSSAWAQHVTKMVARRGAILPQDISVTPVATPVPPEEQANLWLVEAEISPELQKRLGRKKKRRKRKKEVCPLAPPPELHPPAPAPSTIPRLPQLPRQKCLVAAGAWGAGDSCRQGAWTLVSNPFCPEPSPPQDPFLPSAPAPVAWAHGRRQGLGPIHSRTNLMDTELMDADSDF

One may read the IC50 as the concentration that inhibits the measured activity by half. As a reminder, the LD50 is the dose expected to kill half of the subjects tested. For `O=C(Nc1ccc(Cl)c(-c2nnc3c(Cl)cccn23)c1)c1ccc(Cl)nc1Cl`, in [1], the mortality at 336 h amounted to 30%. Further, the inhibition result in the series listed under Mus musculus is “Active”. The Ka on Protein smoothened [2] stood at 360 M⁻¹ s⁻¹. The results for the IC50 (in the series on MDA-MB-231 [3]; in the series on MCF-10A; in series [22]) were 29.5 µM, over 100 µM and 0.09 µM, respectively. The Activity was 29.86% with MDA-MB-468 [4]; “Dose-dependent effect” with MDA-MB-468 [6]; 14.6% in the series with MDA-MB-468 [8]; 39% with MDA-MB-468 [9]; “Dose-dependent effect” with MDA-MB-231 [10]; 8.63% in the series with MDA-MB-468 [11]. The Activity is given as 45% in the series with MDA-MB-468 [12]; 86% in the series with MDA-MB-468 [13]; 44% with MDA-MB-468 [15]; 9.4% in the series on MDA-MB-468 [16]; “Non-Toxic” in series [18]; 7.15% in the series on MDA-MB-468 [19]. The Activity in the series with MDA-MB-468 [20] came out at 42.57%; with MDA-MB-468 [21] it was 6.53%. The LD50 at 336 h in series [5] is 3880 mg/kg. Besides, the Kdiss at Protein smoothened [7] was 0.00375 ×10⁻³ /s. The result in the series with MDA-MB-231 [14] and in the series on MDA-MB-468 [17] was Active.
